pIC50: −log10 of the molar value. Activity calls are given as the source filed them. No cut-off for these calls is given here.
Assays:
Human alphaherpesvirus 1 = assay: Binding affinity to Herpes simplex virus 1 recombinant Lys25-His332-truncated His6-tagged glycoprotein D expressed in Escherichia coli measured after 3 hrs by affinity co-electrophoretic analysis
Plasma = assay: Anticoagulant activity in human plasma assessed as inhibition of Cacl2-induced coagulation after 4 mins by fibrometric analysis; assay type: functional
Method in brief: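 Human plasma clotting times were read on a fibrometer in both prothrombin time (PT) and activated partial thromboplastin time (APTT) formats, across a range of inhibitor concentrations. Trend lines of clotting time versus concentration gave the concentration needed to double clotting time (2×PT, 2×APTT).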

[1] = biological target: Coagulation factor XI (Homo sapiens) (UniProt P03951); assay: Inhibition of human coagulation factor 11a at 365 uM after 10 mins by spectrophotometric analysis
Method in brief: (§1)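 Chromogenic substrate hydrolysis screen against each coagulation protease (VIIa, IXa, Xa, XIa, XIIa), each with its appropriate substrate. Inhibitor was tested at a single concentration of 365 μM. Fractional residual activity was taken as the ratio of initial hydrolysis rates with and without inhibitor, read spectrophotometrically.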

[2] = biological target: T1, Coagulation factor XII (Homo sapiens) (UniProt P00748); assay: Inhibition of human coagulation factor 12a using spectrozyme F12a as substrate at 365 uM after 10 mins by spectrophotometric analysis; method in brief: as §1
T1 sequence (whole entry): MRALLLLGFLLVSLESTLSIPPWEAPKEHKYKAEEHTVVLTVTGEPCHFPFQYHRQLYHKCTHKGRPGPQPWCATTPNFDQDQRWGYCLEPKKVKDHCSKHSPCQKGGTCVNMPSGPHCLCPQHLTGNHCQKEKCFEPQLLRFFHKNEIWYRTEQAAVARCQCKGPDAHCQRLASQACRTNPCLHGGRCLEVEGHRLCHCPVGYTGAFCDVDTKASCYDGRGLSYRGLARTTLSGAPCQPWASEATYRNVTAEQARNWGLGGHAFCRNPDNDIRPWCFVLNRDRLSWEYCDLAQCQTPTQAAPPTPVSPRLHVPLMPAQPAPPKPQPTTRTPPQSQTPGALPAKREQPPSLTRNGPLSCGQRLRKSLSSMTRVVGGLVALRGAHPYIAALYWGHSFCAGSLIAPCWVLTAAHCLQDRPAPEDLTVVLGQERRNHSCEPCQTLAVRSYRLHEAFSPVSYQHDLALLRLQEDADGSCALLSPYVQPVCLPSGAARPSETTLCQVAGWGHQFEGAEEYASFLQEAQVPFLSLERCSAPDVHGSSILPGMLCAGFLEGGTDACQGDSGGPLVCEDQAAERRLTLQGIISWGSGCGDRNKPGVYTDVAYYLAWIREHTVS

[3] = biological target: Coagulation factor X (Homo sapiens) (UniProt P00742); assay: Inhibition of human coagulation factor 10a using spectrozyme F10a as substrate at 365 uM after 10 mins by spectrophotometric analysis; method in brief: as §1
[4] = biological target: Coagulation factor IX (Homo sapiens) (UniProt P00740); assay: Inhibition of human coagulation factor 9a using spectrozyme F9a as substrate at 365 uM after 10 mins by spectrophotometric analysis; method in brief: as §1
[5] = biological target: T2, Coagulation factor VII (Homo sapiens) (UniProt P08709); assay: Inhibition of human coagulation factor 7a using spectrozyme 7a as substrate at 365 uM after 10 mins by spectrophotometric analysis; method in brief: as §1
T2 sequence (whole entry): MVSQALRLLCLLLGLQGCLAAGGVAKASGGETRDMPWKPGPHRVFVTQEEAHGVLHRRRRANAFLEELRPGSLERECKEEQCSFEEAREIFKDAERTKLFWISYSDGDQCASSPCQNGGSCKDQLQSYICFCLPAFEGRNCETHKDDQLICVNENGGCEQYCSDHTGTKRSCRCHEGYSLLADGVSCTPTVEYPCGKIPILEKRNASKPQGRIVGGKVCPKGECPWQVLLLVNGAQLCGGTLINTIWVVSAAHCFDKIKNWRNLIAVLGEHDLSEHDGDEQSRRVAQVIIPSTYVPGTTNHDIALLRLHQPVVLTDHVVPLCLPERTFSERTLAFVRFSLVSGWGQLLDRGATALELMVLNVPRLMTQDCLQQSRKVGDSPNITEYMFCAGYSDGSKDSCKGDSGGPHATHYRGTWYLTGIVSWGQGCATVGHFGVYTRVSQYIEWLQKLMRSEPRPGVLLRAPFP

Prothrombin = Prothrombin (Homo sapiens, UniProt P00734); assay: Inhibition of human alpha thrombin using spectrozyme TH as substrate
Method in brief: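 Chromogenic assay: initial rate of Spectrozyme TH hydrolysis read spectrophotometrically at pH 7.4 and 25 °C across a range of inhibitor concentrations. Fractional loss of initial rate plotted against log concentration and fitted to a logistic dose–response equation to give IC50.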

Coagulation factor X (Homo sapiens), sequence (P00742 41-179 limits assumed): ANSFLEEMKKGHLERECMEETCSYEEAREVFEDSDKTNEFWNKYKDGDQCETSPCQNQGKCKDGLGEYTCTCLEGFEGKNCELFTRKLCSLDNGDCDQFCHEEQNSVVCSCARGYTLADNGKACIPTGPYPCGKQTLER
Coagulation factor X (Homo sapiens), sequence (P00742 235-488 limits assumed): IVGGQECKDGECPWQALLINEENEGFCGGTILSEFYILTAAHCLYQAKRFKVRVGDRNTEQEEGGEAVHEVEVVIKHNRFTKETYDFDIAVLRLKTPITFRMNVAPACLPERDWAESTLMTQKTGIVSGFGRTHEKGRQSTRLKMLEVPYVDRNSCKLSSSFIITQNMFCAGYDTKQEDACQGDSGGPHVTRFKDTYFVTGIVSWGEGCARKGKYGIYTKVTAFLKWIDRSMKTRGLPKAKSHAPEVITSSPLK
Coagulation factor XI (Homo sapiens), sequence (P03951 19-387 limits assumed): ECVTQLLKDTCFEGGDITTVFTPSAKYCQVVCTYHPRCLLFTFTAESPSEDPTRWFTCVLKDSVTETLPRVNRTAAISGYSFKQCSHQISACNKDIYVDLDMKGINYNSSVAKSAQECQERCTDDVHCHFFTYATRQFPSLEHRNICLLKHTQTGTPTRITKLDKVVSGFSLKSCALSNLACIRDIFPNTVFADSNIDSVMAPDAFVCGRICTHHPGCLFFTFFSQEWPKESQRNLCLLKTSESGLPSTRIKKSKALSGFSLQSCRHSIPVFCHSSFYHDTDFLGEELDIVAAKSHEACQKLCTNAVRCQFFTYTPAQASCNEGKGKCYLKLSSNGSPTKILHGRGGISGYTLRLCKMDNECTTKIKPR
Coagulation factor XI (Homo sapiens), sequence (P03951 388-625 limits assumed): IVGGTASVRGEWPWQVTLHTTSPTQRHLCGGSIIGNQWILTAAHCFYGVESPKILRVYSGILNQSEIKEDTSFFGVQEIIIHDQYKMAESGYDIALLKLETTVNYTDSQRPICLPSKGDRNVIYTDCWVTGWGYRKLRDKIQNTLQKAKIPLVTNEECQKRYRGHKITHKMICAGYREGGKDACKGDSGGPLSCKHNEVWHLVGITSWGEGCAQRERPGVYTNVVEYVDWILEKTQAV
Coagulation factor IX (Homo sapiens), sequence (P00740 47-191 limits assumed): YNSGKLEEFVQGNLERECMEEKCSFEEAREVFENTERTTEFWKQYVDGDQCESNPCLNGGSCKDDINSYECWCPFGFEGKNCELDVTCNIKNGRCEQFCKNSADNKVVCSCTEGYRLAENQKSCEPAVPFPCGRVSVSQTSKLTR
Coagulation factor IX (Homo sapiens), sequence (P00740 227-461 limits assumed): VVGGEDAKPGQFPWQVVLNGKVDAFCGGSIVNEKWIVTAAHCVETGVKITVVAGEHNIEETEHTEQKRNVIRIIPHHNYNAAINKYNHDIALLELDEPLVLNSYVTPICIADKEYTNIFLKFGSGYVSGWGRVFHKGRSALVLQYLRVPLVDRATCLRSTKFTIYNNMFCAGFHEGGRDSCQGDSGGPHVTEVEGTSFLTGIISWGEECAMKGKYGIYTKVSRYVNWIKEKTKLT

Activity (Human alphaherpesvirus 1)	SMILES	2PT (Plasma)	2aPTT (Plasma)	inhibition [1]	inhibition [2]	inhibition [3]	inhibition [4]	inhibition [5]	pIC50 (Prothrombin)
19 µM	O=C(O)C1=C[C@H](O)[C@@H](OS(=O)(=O)O)[C@@H](O[C@H]2[C@H](O)[C@@H](NS(=O)(=O)O)[C@@H](O[C@H]3[C@H](O)[C@@H](OS(=O)(=O)O)[C@@H](O[C@H]4[C@H](O)[C@@H](NS(=O)(=O)O)[C@@H](O[C@H]5[C@H](O)[C@@H](OS(=O)(=O)O)[C@@H](O[C@H]6[C@H](OS(=O)(=O)O)[C@@H](NS(=O)(=O)O)[C@@H](O[C@H]7[C@H](O)[C@@H](OS(=O)(=O)O)[C@@H](O[C@H]8[C@H](O)[C@@H](NS(=O)(=O)O)[C@@H](O)O[C@@H]8COS(=O)(=O)O)O[C@H]7C(=O)O)O[C@@H]6COS(=O)(=O)O)O[C@H]5C(=O)O)O[C@@H]4COS(=O)(=O)O)O[C@H]3C(=O)O)O[C@@H]2COS(=O)(=O)O)O1	–	–	–	–	–	–	–	–
–	N#Cc1c(SCC(=O)c2cccc(OS(=O)(=O)O)c2OS(=O)(=O)O)nc([N+](=O)[O-])c(C#N)c1-c1ccc(OCc2ccccc2)cc1	606 µM	550 µM	Active	> 20%	> 20%	> 20%	> 20%	4.18
–	O=C(Nc1ccc(OS(=O)(=O)O)cc1)c1cccc(N2C(=O)c3ccc(C(=O)Nc4ccc(OS(=O)(=O)O)cc4)cc3C2=O)c1	–	–	inactive	> 20%	> 20%	> 20%	> 20%	3.54
